Test results reported in ChEMBL document CHEMBL4251676, “Precursor-Directed Biosynthesis of Phenylbenzoisoquinolindione Alkaloids and the Discovery of a Phenylphenalenone-Based Plant Defense Mechanism” (J Nat Prod, 2018).
Activity calls are given as the source filed them. The calls are words filed in the database; no cut-off is given here.

Columns and labels:
Assay type in all cases: functional, organism-based
Escherichia coli = test: Antimicrobial activity against Escherichia coli isolate 458 after 18 hrs
How it was run: (§1)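 Ciprofloxacin and amphotericin B were run alongside as reference antimicrobials.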

[1] = test system: Sporobolomyces salmonicolor; test: Antimicrobial activity against Sporidiobolus salmonicolor isolate 549 after 18 hrs; how it was run: as §1
Staphylococcus aureus = test: Antimicrobial activity against methicillin-resistant Staphylococcus aureus isolate 134/93 after 18 hrs

For `O=C1C(O)=Cc2cn([C@@H](Cc3ccccc3)C(=O)O)c(=O)c3ccc(-c4ccccc4)c1c23`, the Activity (Escherichia coli) was “inactive”, the Activity [1] was “inactive” and the Activity (Staphylococcus aureus) was “inactive”.

`COC1=Cc2cn([C@@H](Cc3ccccc3)C(=O)O)c(=O)c3ccc(-c4ccccc4)c(c23)C1=O` was tested, and the Activity (Escherichia coli) was “inactive”, the Activity [1] was “inactive” and the Activity (Staphylococcus aureus) was “inactive”.

In the case of `CC(C)C[C@@H](C(=O)O)n1cc2c3c(c(-c4ccccc4)ccc3c1=O)C(=O)C(O)=C2`, the Activity (Escherichia coli) is reported as “inactive”, the Activity [1] is reported as “inactive” and the Activity (Staphylococcus aureus) is reported as “inactive”.

`C[C@@H]1[C@H](O)[C@@H](C)/C=C/C=C/C=C/C=C/C=C/C=C/C=C/[C@H](O[C@@H]2O[C@H](C)[C@@H](O)[C@H](N)[C@@H]2O)C[C@@H]2O[C@](O)(C[C@@H](O)C[C@@H](O)[C@H](O)CC[C@@H](O)C[C@@H](O)CC(=O)O[C@H]1C)C[C@H](O)[C@H]2C(=O)O` was tested, and the Activity (Escherichia coli) was “Active” and the Activity [1] was “Active”.

For `O=C1C(O)=Cc2cn(CCO)c(=O)c3ccc(-c4ccccc4)c1c23`, the Activity (Escherichia coli) was “inactive”, the Activity [1] was “inactive” and the Activity (Staphylococcus aureus) was “inactive”.

For `O=C1OC(O)c2cc(O)c(O)c3c(-c4ccccc4)ccc1c23` (configuration not stated), the Activity (Staphylococcus aureus) was “Active”.

With `COC1=Cc2cn([C@@H](Cc3ccc(O)cc3)C(=O)O)c(=O)c3ccc(-c4ccccc4)c(c23)C1=O` the Activity (Escherichia coli) was “inactive”, the Activity [1] was “inactive” and the Activity (Staphylococcus aureus) was “inactive”.

In the case of `O=C1C(O)=Cc2coc(=O)c3ccc(-c4ccccc4)c1c23`, the Activity (Staphylococcus aureus) is reported as “Active”.

In the case of `O=C(O)c1cn(C2CC2)c2cc(N3CCNCC3)c(F)cc2c1=O`, the Activity (Escherichia coli) is reported as “Active” and the Activity [1] is reported as “Active”.

In the case of `COc1cc2c3c(ccc(-c4ccccc4)c3c1O[C@@H]1O[C@H](COC(=O)CC(=O)O)[C@@H](O)[C@H](O)[C@H]1O)C(=O)OC2`, the Activity (Escherichia coli) is reported as “Active” and the Activity [1] is reported as “Active”.

With `O=C1OCc2cc(O)c(O)c3c(-c4ccccc4)ccc1c23` the Activity (Escherichia coli) was “Active” and the Activity [1] was “Active”.

With `CSCC[C@@H](C(=O)O)n1cc2c3c(c(-c4ccccc4)ccc3c1=O)C(=O)C(O)=C2` the Activity (Escherichia coli) was “inactive”, the Activity [1] was “inactive” and the Activity (Staphylococcus aureus) was “inactive”.

In the case of `COC1=Cc2cn([C@H](CC(C)C)C(=O)O)c(=O)c3ccc(-c4ccccc4)c(c23)C1=O`, the Activity (Escherichia coli) is reported as “inactive”, the Activity [1] is reported as “inactive” and the Activity (Staphylococcus aureus) is reported as “inactive”.

`COC1=Cc2cn([C@@H](Cc3c[nH]c4ccccc34)C(=O)O)c(=O)c3ccc(-c4ccccc4)c(c23)C1=O` was tested, and the Activity (Escherichia coli) was “inactive”, the Activity [1] was “inactive” and the Activity (Staphylococcus aureus) was “inactive”.

In the case of `COc1cc2c3c(ccc(-c4ccccc4)c3c1O)C(=O)OC2OC` (configuration not stated), the Activity (Staphylococcus aureus) is reported as “Active”.

`O=C1C(O)=Cc2cn([C@H](Cc3ccccc3)C(=O)O)c(=O)c3ccc(-c4ccccc4)c1c23` was tested, and the Activity (Escherichia coli) was “inactive”, the Activity [1] was “inactive” and the Activity (Staphylococcus aureus) was “inactive”.

For `O=C1OC(C(=O)O)c2cc(O)c(O)c3c(-c4ccccc4)ccc1c23` (configuration not stated), the Activity (Escherichia coli) was “Active” and the Activity [1] was “Active”.

`O=C(O)CC(=O)OC[C@H]1O[C@@H](Oc2c(O)cc3c4c(ccc(-c5ccccc5)c24)C(=O)OC3)[C@H](O)[C@@H](O)[C@@H]1O` was tested, and the Activity (Escherichia coli) was “Active” and the Activity [1] was “Active”.

With `O=C1C(O)=Cc2c3n(c(=O)c4ccc(-c5ccccc5)c1c24)[C@H](C(=O)O)CS3` the Activity (Escherichia coli) was “inactive”, the Activity [1] was “inactive” and the Activity (Staphylococcus aureus) was “inactive”.

For `O=C1C(O)=Cc2cn(CCCC[C@@H](C(=O)O)n3cc4c5c(c(-c6ccccc6)ccc5c3=O)C(=O)C(O)=C4)c(=O)c3ccc(-c4ccccc4)c1c23`, the Activity (Escherichia coli) was “inactive”, the Activity [1] was “inactive” and the Activity (Staphylococcus aureus) was “inactive”.

With `COC1=Cc2cn([C@H](Cc3ccccc3)C(=O)O)c(=O)c3ccc(-c4ccccc4)c(c23)C1=O` the Activity (Escherichia coli) was “inactive”, the Activity [1] was “inactive” and the Activity (Staphylococcus aureus) was “inactive”.

In the case of `CC(C)C[C@H](C(=O)O)n1cc2c3c(c(-c4ccccc4)ccc3c1=O)C(=O)C(O)=C2`, the Activity (Escherichia coli) is reported as “inactive”, the Activity [1] is reported as “inactive” and the Activity (Staphylococcus aureus) is reported as “inactive”.

With `O=C1OC(C(=O)O)c2cc(O)c(O[C@@H]3O[C@H](CO)[C@@H](O)[C@H](O)[C@H]3O)c3c(-c4ccccc4)ccc1c23` (some centres not stated) the Activity (Escherichia coli) was “Active” and the Activity [1] was “Active”.

With `COC1OC(=O)c2ccc(-c3ccccc3)c3c(O)c(O)cc1c23` (configuration not stated) the Activity (Staphylococcus aureus) was “Active”.
